SR-BI DiI inh: inhibitors of SR-BI mediated HDL lipid uptake, primary screen, ldlA[mSR-BI] cells, fluorescence, single point. Scavenger receptor class B member 1 (Mus musculus), Q61009. ldlA[mSR-BI] CHO cells, DiI-HDL uptake fluorescence, 3 h. 0.96% of 320,000 active. AID 488896, 2010. inhibition, % at 12.5 µM;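 active = mean replicate inhibition of at least 70% and a set share of replicates each scoring 70 or more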;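 note: 0% = median of neutral control wells and 100% = median of positive control wells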
Target sequence (Q61009 whole entry, looked up): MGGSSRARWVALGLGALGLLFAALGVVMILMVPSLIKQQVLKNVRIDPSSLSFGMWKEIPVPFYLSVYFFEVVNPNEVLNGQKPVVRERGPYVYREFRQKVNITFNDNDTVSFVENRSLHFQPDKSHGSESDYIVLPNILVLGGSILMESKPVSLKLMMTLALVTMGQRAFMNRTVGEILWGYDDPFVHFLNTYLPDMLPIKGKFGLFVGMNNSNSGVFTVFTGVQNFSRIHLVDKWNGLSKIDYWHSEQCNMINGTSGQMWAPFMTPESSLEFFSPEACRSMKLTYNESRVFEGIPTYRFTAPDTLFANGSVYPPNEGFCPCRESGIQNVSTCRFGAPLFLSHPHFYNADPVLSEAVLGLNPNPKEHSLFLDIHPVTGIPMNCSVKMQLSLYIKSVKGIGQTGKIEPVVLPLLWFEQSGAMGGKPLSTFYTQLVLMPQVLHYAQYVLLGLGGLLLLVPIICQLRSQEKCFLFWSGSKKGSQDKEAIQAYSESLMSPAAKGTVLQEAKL
SR-BI DiI-HDL act: activators of SR-BI mediated DiI-HDL uptake, primary screen, ldlA[mSR-BI] CHO cells, DiI fluorescence. 0.096% of 320,000 active. 3 h; 100 = double the neutral-control signal. activation, % at 12.5 µM;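 active = mean replicate activation of at least 60% and every replicate at or above 60%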;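 note: 0% = median plate neutral-control signal and 100% = twice that signal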
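Test system: SR-BI-overexpressing, LDLR-lacking CHO cells; Also added: labelled HDL, 10 µg/mL; Measured by: bottom-read cell fluorescence after medium removal, ex 550/em 595 nm; Timing: 3 h uptake period with compound, 37 °C; Buffer or medium: F12, 0.5% BSA, 25 mM HEPES; Doses: single compound concentration, delivered by pin transfer.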
CAL PDZ FP-1: CAL PDZ peptide-binding inhibitors, primary screen, biochemical, fluorescence polarization, Cer-tagged CAL PDZ, HTS; Golgi-associated PDZ and coiled-coil motif-containing protein (Homo sapiens), Q9HD26; purified CAL PDZ, TMR-peptide fluorescence polarization, 1 h; inhibition, % at 20 µM; 0.02% of 330,000 active; AID 504414, 2011;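 active = highest replicate inhibition of at least 40%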;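 note: plate controls were DMSO neutral control wells for no effect and unlabeled competitor peptide control wells for full effect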
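material = purified tagged CAL PDZ domain construct (CerCALP) | compound dosing = 20 µM, one dose | times = 1 h at RT | measured by = fluorescence polarization from S- and P-plane intensities, G-factor corrected | read-out = inhibition from polarization loss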
dFosB act: activators of delta FosB homodimer, primary screen, biochemical, fluorescence polarization, TAMRA-CDK5 oligo, single point; purified delta FosB; percent of positive-control signal above neutral wells; activation, % at 25 µM; 0.99% of 340,000 active; AID 493131, 2011;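 active = mean activation above about 17%, with every replicate also reaching it, limit read from the data, passing the limit was not always enough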
CAL PDZ FP-2: untagged CAL PDZ binding inhibitors, primary screen, biochemical, fluorescence polarization, HTS. purified CAL PDZ, TMR-peptide fluorescence polarization, 1 h. inhibition, % at 24.9 µM. 0.92% of 300,000 active;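 active = mean inhibition of at least 30% with at least half of replicates also reaching 30%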;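 note: 0% = DMSO neutral control and 100% = excess unlabeled competitor peptide PRC23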
* marks the source's active call; other numbers are inactive results; · = not tested or not shown. Hits are enriched below; roughly 2.8% of the tested compounds scored in any of these assays.

SMILES	SR-BI DiI inh	SR-BI DiI-HDL act	CAL PDZ FP-1	dFosB act	CAL PDZ FP-2
O=C(CSC1=NNC(c2ccccn2)S1)Nc1ccc(C(F)(F)F)cc1 (stereo not drawn)	95*	-95	2	-11	7
COc1ccc(NC(=O)CNC(=O)Cn2cnc3sc4c(c3c2=O)CCCC4)cc1OC	-18	18	-1	-3	-1
CC[C@]12c3[nH]c4cc(CCC(=O)N(C)C)ccc4c3CCN1C(=O)[C@@H](CC(=O)NCCCOC)C[C@@H]2C(=O)N1CCN(C(=O)C2CC2)CC1	9	-9	0	1	32*
C=CC(n1cncn1)C(O)(c1ccccc1)c1ccccc1 (stereo not drawn)	1	-1	0	-1	-1
O=C(Cn1nnc(-c2ccccc2)n1)NCc1ccco1	-11	11	-1	10	·
COc1ccc(C(=O)NCc2nnc(SCC(=O)Nc3ccccc3OC)o2)cc1	-29	29	-1	-3	56*
Cc1cccc(C)c1-n1c(C)cc(/C=N\Nc2ccc([N+](=O)[O-])cn2)c1C	80*	-80	1	-11	-4
COc1cc2nc(N3CCN(c4cc(C)ccc4C)CC3)nc(N)c2cc1OC	11	-11	-1	79*	1
Cc1cc(SCC(=O)Nc2cccc(S(=O)(=O)N3CCOCC3)c2)nc2ccccc12	79*	-79	-1	-7	2
COc1ccc(OC)c(-c2c3cc(O)c(=O)cc-3oc3cc(O)c(O)cc23)c1	91*	-91	87*	46*	57*
COc1cccc(NC(=O)c2ccccc2Br)c1	6	-6	-1	3	·
COc1ccc(/C=N/Nc2ncc(-c3ccccc3)cn2)c(OC)c1	23	-23	1	4	-2
COC(=O)C(NC(=O)c1ccco1)(Nc1nc(C2CC2)cs1)C(F)(F)F (stereo not drawn)	-7	7	-2	-2	37*
COc1ccc(OC)c(NC(=O)c2cc(S(=O)(=O)NCc3ccco3)ccc2F)c1	83*	-83	0	-9	·
CC(C)CCn1c(N)c(S(=O)(=O)c2cccs2)c2nc3ccccc3nc21	-10	10	·	-13	-1
Cc1c(C(=O)Nc2ccc(Nc3ccccc3)cc2)cccc1[N+](=O)[O-]	63	-63	1	-11	·
O=C(c1ccccc1)c1ccccc1NC(=O)C1CCCN1Cc1ccccc1 (stereo not drawn)	33	-33	-1	-4	46*
CC(OC(=O)Cn1cnc2ccccc2c1=O)C(=O)NCc1ccccc1 (stereo not drawn)	-7	7	-2	5	-7
O=C(Cc1cccc2ccccc12)Nc1ccccc1Br	-8	8	0	-4	-2
Cc1ccc(OCC(=O)N2CCN(C(=O)c3ccco3)CC2)cc1	0	0	0	-5	2
CCN(CC)S(=O)(=O)c1ccc(N2CC(C(=O)NCCc3ccc(Cl)cc3)CC2=O)cc1 (stereo not drawn)	40	-40	0	9	-4
Cn1c(Cc2nc(-c3cnccn3)no2)nnc1SCC(=O)Nc1ccccc1	5	-5	0	7	7
O=C(c1ccc(CNS(=O)(=O)c2ccc(Br)cc2)cc1)N1CCCCC1	42	-42	-3	-5	1
COc1cc2nc(N3CCNCC3)nc(N)c2cc1OC	1	-1	-1	-74	-2
O=C(c1cc(Cl)ccc1F)N1CCCC(Nc2ccc3c(c2)OCCO3)C1 (stereo not drawn)	14	-14	1	-3	37*
COc1ccc(/C=N/Nc2cc(C)nc3ccc(OC)cc23)c(OC)c1	14	-14	45*	-114	18
CCCn1nnnc1NCc1cccc(Cl)c1	-11	11	-7	5	80*

From PubChem
